TAAR1 agonist: human TAAR1 agonism. CHO RD-HGA16 TAAR1, Fluo-8 calcium fluorescence; vehicle wells 0%, saturating PEA agonist 100%. activation, % at 3 µM. hit rate 0.99% among 360,000;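 active = activation above the mean activation of all test compounds in the run plus 3 SD, cut at about 38% in these data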
Target sequence (Q96RJ0 whole entry, looked up): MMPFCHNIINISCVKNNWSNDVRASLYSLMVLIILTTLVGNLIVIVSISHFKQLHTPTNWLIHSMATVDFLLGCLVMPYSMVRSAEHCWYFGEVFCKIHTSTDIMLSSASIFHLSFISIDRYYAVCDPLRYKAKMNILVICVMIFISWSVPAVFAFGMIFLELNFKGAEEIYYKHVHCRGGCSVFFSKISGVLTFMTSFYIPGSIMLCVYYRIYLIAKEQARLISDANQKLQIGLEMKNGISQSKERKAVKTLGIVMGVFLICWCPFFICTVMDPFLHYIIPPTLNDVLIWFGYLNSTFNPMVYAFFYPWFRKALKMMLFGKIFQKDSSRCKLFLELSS
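System: CHO-derived RD-HGA16 cells with stable Gα16 and human TAAR1 / Times: 17-24 h plating, Fluo-8 75 min 37 °C, 30 min RT / Technique: calcium-sensitive Fluo-8 signal, excitation 470-495, emission 515-575 nm / Measure: % activation relative to PEA EC100 response / Benchmarks: DMSO and PEA EC100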
OX1R antag-1: blocks the human orexin 1 receptor. O43613. OX1R-expressing cells, FRET antagonist read-out. inhibition, % at 6.6 µM. hit rate 1.8% among 330,000; in the data active = inhibition mostly above about 38%, no sharp cut-off; inactive = mostly below about 40%;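 also: 0% = agonist challenge alone and 100% = reference antagonist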
OX1R antag-2: antagonists of human orexin 1 receptor; O43613; CHO/OX1R cells, Fluo-8 calcium fluorescence, orexin A; inhibition, % at 5 µM; hit rate 0.43% among 330,000; AID 434989;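 active = inhibition above its plate's threshold, mean inhibition of all tested compounds on the plate plus 3 SD, cut at about 37% in these data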;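 also: 0% = orexin A challenge wells and 100% = SB-334867-A antagonist wells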
TAAR1 antag: human TAAR1 antagonism | hit rate 1.5% among 360,000 | inhibition, % at 3 µM | Q96RJ0 | CHO RD-HGA16 TAAR1, Fluo-8 calcium fluorescence, antagonist;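 active = inhibition above a per-plate cutoff, the mean inhibition of test compounds on that plate plus 3 SD, cut at about 49% in these data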;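 also: 0% = DMSO plus EC80 beta-PEA response and 100% = DMSO alone without agonist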
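Test system: hTAAR1-expressing CHO RD-HGA16 cells, Gα16-coupled; Probe or stimulus: EC80 β-phenethylamine stimulus; Compound dosing: single nominal final test compound concentration of 3 µM; Timing: 140 s kinetic read after compound, 140 s after agonist; Signal: Fluo-8 calcium-sensitive fluorescence; Measure: % inhibition of agonist calcium response; Controls: DMSO and EC80 PEA controls.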
CHO parental Ca: counter-screen for OX1R antagonists: effect in parental CHO cells; parental CHO-K1, ATP-induced calcium, Fluo-8 fluorescence; hit rate 0.63% among 330,000; inhibition, % at 5.6 µM;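 active = inhibition above that plate's mean sample inhibition plus 3 SD, cut at about 26% in these data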;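 also: 0% = ATP-challenged DMSO wells and 100% = DMSO wells without ATP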
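Measured by: calcium-sensitive Fluo-8 fluorescence / Test system: CHO parental line / Controls: ATP-challenged DMSO wells low, unchallenged DMSO wells high / Measure: % inhibition / Compound: single nominal dose of 5.6 µM per compound / Replicates: single well per compound, no replicates / Reagent: ATP as calcium-mobilizing challenge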
NTR1 ag: activates human neurotensin receptor 1. P30989. NTR1-U2OS beta-arrestin-GFP spot imaging, agonist mode. activation, % at 20 µM. hit rate 0.17% among 330,000;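 active = activation at or above 40% of the spot to cytoplasm intensity ratio, with at least 20 cells analyzed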;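 also: 0% = DMSO without peptide and 100% = 100 nM NTR1 peptide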
Target sequence (P30989 whole entry, looked up): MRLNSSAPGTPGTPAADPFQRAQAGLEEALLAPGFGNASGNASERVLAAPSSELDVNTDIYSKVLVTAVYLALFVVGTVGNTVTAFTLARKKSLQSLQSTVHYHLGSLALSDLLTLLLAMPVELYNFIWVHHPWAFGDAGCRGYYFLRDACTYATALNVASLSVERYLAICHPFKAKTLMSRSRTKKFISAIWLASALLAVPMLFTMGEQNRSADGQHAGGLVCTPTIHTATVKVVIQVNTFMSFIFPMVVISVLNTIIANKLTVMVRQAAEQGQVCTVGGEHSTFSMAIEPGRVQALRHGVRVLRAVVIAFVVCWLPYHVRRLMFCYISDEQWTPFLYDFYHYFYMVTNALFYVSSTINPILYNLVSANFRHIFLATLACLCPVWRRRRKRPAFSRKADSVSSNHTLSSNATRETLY
OX1R Ca confirm: OX1R (human) antagonism, confirmed; shares compounds with OX1R antag-2; CHO/OX1R cells, orexin A calcium Fluo-8 fluorescence; inhibition, % at 5 µM; hit rate 38% among 1,100; in the data active = inhibition above about 29%;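 also: 0% = agonist challenge alone and 100% = reference antagonist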
CHO Ca triplic: counter-screen for OX1R antagonists: effect in parental CHO cells; hit rate 9.3% among 1,100; inhibition, % at 5.6 µM; shares compounds with OX1R antag-2; parental CHO-K1, ATP-induced calcium, Fluo-8 fluorescence;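 active = inhibition above a per-plate limit, the mean inhibition of that plate's test compounds plus 3 SD, cut at about 25% in these data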;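 also: 0% = ATP challenge with DMSO and 100% = DMSO without ATP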
* = called active by the depositor; nt = no result given. A selection: hits, their analogues and other compounds. The true share with any hit is near 4%.

SMILES | TAAR1 agonist | OX1R antag-1 | OX1R antag-2 | TAAR1 antag | CHO parental Ca | NTR1 ag | others
O=C(OCc1ccccc1)N1CCC2CC1c1ccc(N3CCN(Cc4ccccc4)CC3)cc12 (stereo not drawn) | 1 | nt | nt | -26 | nt | nt
C=CCNC(=S)NC(=O)c1oc2ccccc2c1C | 3 | 21 | 40 | 3 | 5 | 0 | OX1R Ca confirm=38*;CHO Ca triplic=-13
COC(=O)C(Cc1ccccc1)NC(=O)CCNC(=O)c1ccc(Br)cc1 (stereo not drawn) | 0 | 20 | -5 | -12 | -10 | 0
COc1ccc(NC(=O)COc2ccccc2Cc2ccccc2)cc1S(N)(=O)=O | 5 | 26 | 27 | -5 | 13 | 2 | OX1R Ca confirm=19;CHO Ca triplic=15
CCN=C1NC(c2ccccc2)C(C(=O)OC)=C(C)N1Cc1ccc(C(F)(F)F)cc1 (stereo not drawn) | 24 | nt | nt | 21 | nt | nt
CC(=O)n1cc([C@@H]2C=C(C(=O)NCc3ccccc3)O[C@H](OCc3ccc(CO)cc3)C2)c2ccccc21 | 22 | 23 | 41 | 62* | 7 | 6 | OX1R Ca confirm=17;CHO Ca triplic=1
CS(=O)(=O)N(Cc1ccco1)CC(O)Cn1c2ccccc2c2ccccc21 (stereo not drawn) | 14 | 37 | 51* | 6 | 9 | 3 | OX1R Ca confirm=30*;CHO Ca triplic=-1
CCOC(=O)/C=c1\s/c(=C\c2ccc3c(c2)OCCO3)c(=O)n1CC(=O)NCC1CCCO1 (stereo not drawn) | 7 | 16 | 103* | -16 | -11 | -2 | OX1R Ca confirm=8;CHO Ca triplic=-11
COc1ccccc1NS(=O)(=O)c1cc([N+](=O)[O-])ccc1N/N=C/c1c[nH]c2ccccc12 | 12 | 1 | 31 | 54* | 21 | 1 | OX1R Ca confirm=20;CHO Ca triplic=24
COc1ccc(CN(C)c2ccc(S(=O)(=O)N3CCN(C)CC3)cc2[N+](=O)[O-])cc1OC | 11 | 24 | 46* | 2 | 6 | 2 | OX1R Ca confirm=3;CHO Ca triplic=65*
O=C(Nc1cccc(Cl)c1)Nc1nc(-c2ccc(Cl)cc2)cs1 | 17 | 18 | 29 | 18 | 19 | 4 | OX1R Ca confirm=2;CHO Ca triplic=60*
C[C@@H]1CN([C@@H](C)CO)S(=O)(=O)c2ccc(-c3ccc(C#N)cc3)cc2O[C@@H]1CN(C)Cc1ccccn1 | 12 | nt | nt | 56* | nt | nt
COc1ccccc1NC(=O)C1=C(C)Nc2nnnn2C1c1cc(Br)ccc1OC (stereo not drawn) | 48* | 9 | -12 | 0 | 4 | 4
CCc1ccc(NC(=O)CN(C)S(=O)(=O)c2ccc3[nH]c(=O)oc3c2)cc1 | nt | 43 | -21 | nt | -8 | 1
COC(=O)C1=C(C)N(Cc2ccccc2C(F)(F)F)C(=NCc2ccccc2C(F)(F)F)NC1c1cccc(F)c1 (stereo not drawn) | -1 | nt | nt | 6 | nt | nt
O=C(CNC(=O)c1cccc(F)c1)N/N=C/c1cccc([N+](=O)[O-])c1 | -1 | 45 | -9 | 0 | -10 | -1
CNC(=S)/N=C/NOCc1ccc(Cl)cc1Cl | 9 | 29 | 41* | 22 | 12 | 2 | OX1R Ca confirm=20;CHO Ca triplic=19
Cc1ccc2c(c1)[C@@H]1CN(C)CC[C@@H]1N2S(=O)(=O)c1ccc([N+](=O)[O-])cc1 | 14 | 44* | -15 | 9 | 9 | -1
CCN1CCc2c(C#N)c(N3CCOCC3)nc(NCc3ccccc3)c2C1 | 10 | nt | nt | 2 | nt | nt
CCN1C/C(=C/c2ccc(N3CCOCC3)cc2)C(=O)/C(=C/c2ccc(N3CCOCC3)cc2)C1 | 25 | 31 | 46 | 40 | 34 | nt | OX1R Ca confirm=34*;CHO Ca triplic=34*
CC1CCC(NC(=O)c2ccc3c(c2)S(=O)(=O)c2ccccc2C3=O)CC1 (stereo not drawn) | 14 | 25 | -15 | 43 | -23 | 7
CC(=O)Nc1ccc(C2=NNC(=Nc3cccc(S(=O)(=O)N(C)C)c3)SC2)cc1 | nt | 14 | 34* | nt | -9 | -1 | OX1R Ca confirm=38*;CHO Ca triplic=-3
CCOC(=O)N1CCN(Cc2nc3cc(NC(=O)CC(C)C)ccc3n2CC)CC1 | 0 | 3 | -13 | -8 | 1 | 0
COc1nc(N(c2ccccc2)c2ccccc2)nc(-n2ccnc2)n1 | 13 | 73 | 45* | 47 | 11 | 11 | OX1R Ca confirm=43*;CHO Ca triplic=2
Cc1ccc(S(=O)(=O)N(C)c2cccc3c2S(=O)(=O)N([C@H](C)c2ccccc2)C[C@@H](COCc2ccccc2)O3)cc1 | 1 | nt | nt | 8 | nt | nt
SMILES | TAAR1 agonist | OX1R antag-1 | OX1R antag-2 | TAAR1 antag | CHO parental Ca | NTR1 ag | others
CC(C)[C@H](NC(=O)C1CCCC1)C(=O)N1CCC[C@H]1C(=O)NCc1ccccc1 | 0 | nt | nt | -15 | nt | nt
NC(=O)[C@@H]1CCCN1C(=O)[C@@H](Cc1ccccc1)NC(=O)[C@H]1O[C@@H](n2ccc(N)nc2=O)[C@H](O)[C@@H]1O | 1 | nt | nt | -4 | nt | nt
CCOC(=O)c1csc(Nc2nc3ccc(F)cc3s2)n1 | 21 | 15 | 39 | 41 | 27 | 6 | OX1R Ca confirm=27;CHO Ca triplic=26*
COc1ccc(CN2C(=O)NC(C)(c3ccc(C)cc3)C2=O)cc1F (stereo not drawn) | 6 | 8 | 56* | -6 | -20 | 1 | OX1R Ca confirm=-1;CHO Ca triplic=2
COC(=O)[C@]12C[C@H](CC(=O)N3CCC(c4ccccc4)CC3)C(=O)N(CCC3=CCCCC3)C1=C[C@H](C(C)(C)C)O[C@@H]2C | -1 | nt | nt | -34 | nt | nt
CCCc1ccc(C2C3=C(CC(C)(C)CC3=O)NC3=C2C(=O)c2ccccc23)cc1 (stereo not drawn) | 10 | 29 | 66* | -17 | -10 | 5 | OX1R Ca confirm=25;CHO Ca triplic=-4
Cc1ccc(S(=O)(=O)N(C)[C@H]2C[C@H]3c4cc(-c5ccc6c(c5)OCO6)ccc4CCN3C[C@H]2[C@H](C)O)cc1 | 1 | nt | nt | -32 | nt | nt
CCc1ccc(-n2cccc2/C=C2/C(=N)N3C(=NC2=O)SN=C3S(C)(=O)=O)cc1 | 1 | 66* | -1 | 57* | -3 | 3
CC(O)[C@H]1CC[C@H]2[C@@H]3CC[C@H]4C[C@H](O)CC[C@]4(C)[C@H]3[C@H](O)C[C@]12C (stereo partly drawn) | 14 | 13 | 3 | 1 | -11 | 1
COc1ccccc1C(=O)NC(CCSC)C(=O)OCC(=O)N1CCN(S(=O)(=O)c2ccc(C)cc2)CC1 (stereo not drawn) | 1 | nt | nt | 21 | nt | nt
O=S(=O)(c1cccc(-c2n[nH]c(=S)n2-c2ccc(OC(F)(F)F)cc2)c1)N1CCOCC1 | 8 | 9 | -6 | -6 | -6 | 1
COc1ccc(NC(=O)N(C)C[C@@H]2OCc3cnnn3CCCC(=O)N([C@H](C)CO)C[C@H]2C)c(OC)c1 | 0 | nt | nt | -6 | nt | nt
O=C(CSc1ccc2c(c1)OCCO2)N1CCN(c2ccccc2O)CC1 | 8 | nt | nt | 10 | nt | 0
Cc1ccccc1S(=O)(=O)Cc1ccc(C(=O)N2CCN(c3ncccn3)CC2)o1 | 14 | 29 | -2 | 15 | -14 | 0
COc1ccc(-c2nc(NC3=NCCCCC3)sc2C)cc1 | 6 | 14 | 55* | -4 | -19 | 1 | OX1R Ca confirm=20;CHO Ca triplic=-3
CCOC(=O)C1=CC[C@@H](c2ccccc2Cl)N(S(=O)(=O)c2ccc(C)cc2)[C@H]1C(=O)OCC | 6 | 27 | 60* | 8 | 10 | 1 | OX1R Ca confirm=10;CHO Ca triplic=5
Cc1cc(C(=O)N[C@H](c2ccccc2)[C@@]2(C)C[C@@H]2[C@@H](C)C(=O)Nc2ccc3ccccc3c2)n(C)n1 | 30 | 52 | 41 | 19 | -2 | 6 | OX1R Ca confirm=12;CHO Ca triplic=-11
FC(F)(F)c1nnc(Nc2ccc(Cl)cc2)s1 | 9 | 9 | 42* | -11 | 17 | 1 | OX1R Ca confirm=-9;CHO Ca triplic=-3
Cc1csc2ncnc(N3CCN(C(=S)Nc4ccc(C(F)(F)F)cc4)CC3)c12 | 1 | 45 | 49* | -41 | 0 | 3 | OX1R Ca confirm=22;CHO Ca triplic=45*
